Results reported in article PMC4452166 (Cancer Science, 2015).

Assays:
JKT-beta-del cells = experiment: MTT cytotoxicity assay, JKT-beta-del; format: cell-based, human; details: read-out: IC50 (cytotoxicity), 48 h
In short: (§1)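 Leukemia lines kept in RPMI medium with 10% FBS and antibiotics, 37°C, 5% CO2. Cells plated directly with test compound and incubated 48 h at 37°C. MTT added for 4 h; formazan dissolved overnight at room temperature in extraction solution (40% dimethylformamide, 2% acetic acid, 0.03 M HCl, 20% SDS); OD 570 nm. Means ± SD, n = 3.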

[1] = system: low TC4ATS-Cd-sensitive leukemia cell lines and epithelia-derived cell lines except for HEK293; format: cell-based, human; details: 50 μM, 24 h, western blot
AGS cells = experiment: MTT cytotoxicity assay, AGS; format: cell-based, human; details: for IC50: read-out: IC50 (cytotoxicity), 48 h
In short: (§2)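 Human epithelia-derived lines grown in 10% FBS media at 37°C, 5% CO2: FLC-4 in DMEM/F12, MCF7 in Eagle's MEM + 10 μg/mL insulin, HCT116 in McCoy's 5A, AGS/HEK293 in DMEM, TE4 in RPMI. Cells seeded 24 h before test compound, then exposed 48 h at 37°C. MTT 4 h; overnight solubilisation (DMF/acetic acid/HCl/SDS); OD 570 nm. n = 3. IC20 reported as maximum tolerated concentration.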

FLC-4 cells = experiment: MTT cytotoxicity assay, FLC-4; format: cell-based, human; details: for IC50: read-out: IC50 (cytotoxicity), FLC-4, 48 h
In short: as §2

HL-60 cells = experiment: MTT cytotoxicity assay, HL-60; format: cell-based, human; details: read-out: IC50 (cytotoxicity), HL-60, 48 h
In short: as §1

HPB-ALL cells [2] = experiment: MTT cytotoxicity assay, HPB-ALL; format: cell-based, human; details: read-out: IC50 (cytotoxicity), 48 h
In short: as §1

HCT116 cells = experiment: MTT cytotoxicity assay, HCT116; format: cell-based, human; details: for IC50: read-out: IC50 (cytotoxicity), HCT116, 48 h
In short: as §2

HUT78 cells = experiment: MTT cytotoxicity assay, HUT78; format: cell-based, human; details: read-out: IC50 (cytotoxicity), HUT78, 48 h
In short: as §1

Jurkat cells [3] = experiment: Jurkat xenograft model in SCID mice; format: in vivo; details: for tumor weight vs vehicle: day 35 after inoculation; for Survival: tumor-bearing SCID mice
In short: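 Six-week-old female SCID mice inoculated s.c. with 5 × 10^7 Jurkat cells. From day 20, mice received saline vehicle, test compound 13 mg/kg (13 μmol/kg) or CdCl2 3 mg/kg (13 μmol/kg) i.p. three times weekly for 2 weeks, n = 5 per group. Body weight and tumor size taken three times weekly; volume = long × short² × 1/2. Killed on day 35; tumors, liver, kidney, spleen and lung weighed. Student's t-test.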

PEER cells = experiment: MTT cytotoxicity assay, PEER; format: cell-based, human; details: read-out: IC50 (cytotoxicity), 48 h
In short: as §1

[4] = system: caspase-3 in Jurkat cells; experiment: Caspase-3 activity assay with fluorogenic substrate in cell lysates; format: cell-based, human; details: Ac-DEVD-MCA substrate
Jurkat cells [5] = experiment: Western blot of activated caspase-3 and cleaved PARP, Jurkat; format: cell-based, human; details: 24 h
In short: (§3)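 Leukemia cells treated with test compound for 24 h. Equal protein run on reducing SDS-PAGE and transferred to PVDF. Blocked in 1% skim milk; probed for activated caspase-3, cleaved PARP and β-actin; peroxidase secondary antibody; ECL detection.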

HEK293 cells = experiment: MTT cytotoxicity assay, HEK293; format: cell-based, human; details: for IC50: read-out: IC50 (cytotoxicity), HEK293, 48 h
In short: as §2

HPB-ALL cells [6] = experiment: Western blot of activated caspase-3 and cleaved PARP, HPB-ALL; format: cell-based, human; details: 50 μM, 24 h
In short: as §3

Jurkat cells [7] = experiment: Lactate dehydrogenase; format: cell-based, human; details: 48 h
MCF7 cells = experiment: MTT cytotoxicity assay, MCF7; format: cell-based, human; details: for IC50: read-out: IC50 (cytotoxicity), MCF7, 48 h
In short: as §2

Jurkat cells [8] = experiment: MTT cytotoxicity assay, Jurkat; format: cell-based, human; details: read-out: IC50 (cytotoxicity), 48 h
In short: as §1

TE4 cells = experiment: MTT cytotoxicity assay, TE4; format: cell-based, human; details: for IC50: read-out: IC50 (cytotoxicity), TE4, 48 h
In short: as §2

[9] = in vivo; cited from earlier work
[10] = 13 μmol/kg i.p. three times weekly for 2 weeks

Compound	IC50 (JKT-beta-del cells)	apoptotic events (caspase-3 activation, PARP cleavage) [1]	IC50 (AGS cells)	IC50 (FLC-4 cells)	IC50 (HL-60 cells)	IC50 (HPB-ALL cells [2])	IC50 (HCT116 cells)	IC50 (HUT78 cells)	renal atrophy (relative kidney weight) (Jurkat cells [3]; [10])	tumor weight vs vehicle (Jurkat cells [3]; [10])	Survival (Jurkat cells [3]; [10])	IC50 (PEER cells)	IC50 (HEK293 cells)	caspase-3 activation and cleavage of PARP (HPB-ALL cells [6])	IC50 (MCF7 cells)	IC50 (Jurkat cells [8])	IC50 (TE4 cells)	also measured
cadmium-coordinated thiacalix[4]arene tetrasulfate [TC4ATS-Cd]	275 µM	not elicited	947 µM	2450 µM	81 µM	17 µM	1500 µM	35 µM	no significant atrophy	significantly lower	5/5	144 µM	15 µM	induced	2210 µM	6.9 µM	2130 µM	IC20 (AGS cells; read-out: maximum tolerated concentration (=IC20 value), 48 h): 505 µM; IC20 (FLC-4 cells; read-out: maximum tolerated concentration (=IC20 value), FLC-4, 48 h): 667 µM; IC20 (HCT116 cells; read-out: maximum tolerated concentration (=IC20 value), HCT116, 48 h): 280 µM; body weight changes vs vehicle (Jurkat cells [3]; [10]): no significant difference; tumor growth of Jurkat cells (Jurkat cells [3]; 13 mg/kg, xenograft model in mice): significantly suppressed; caspase-3 proteolytic activity [4]: increased its proteolytic activity; cleavage of PARP (Jurkat cells [5]): consistently and markedly upregulated; levels of activated caspase-3 protein (Jurkat cells [5]): upregulated; IC20 (HEK293 cells; read-out: maximum tolerated concentration (=IC20 value), HEK293, 48 h): 6.8 µM; LDH release (Jurkat cells [7]): increased LDH release from Jurkat cells in a dose-dependent manner; IC20 (MCF7 cells; read-out: maximum tolerated concentration (=IC20 value), MCF7, 48 h): 1330 µM; IC20 (TE4 cells; read-out: maximum tolerated concentration (=IC20 value), TE4, 48 h): 454 µM
O=S(=O)(O)c1cc2c(O)c(c1)Cc1cc(S(=O)(=O)O)cc(c1O)Cc1cc(S(=O)(=O)O)cc(c1O)Cc1cc(S(=O)(=O)O)cc(c1O)C2 [C4ATS, p-tetrasulfonated calix[4]arene]																		dose without toxic effects, acute toxicity [9]: ≥ 100 mg/kg
[Cl][Cd][Cl] [CdCl2, Cadmium chloride, reference compound]	30 µM	not elicited	60 µM	106 µM	27 µM	9.8 µM	47 µM	25 µM	notably induced renal atrophy	non-significant decrease	3/5	28 µM	1.9 µM	induced	36 µM	6.5 µM	129 µM	
